Bioassay records as filed in PubChem.
FGF22 binding = binders of human FGF22 protein, primary screen, FGF22 synaptogenesis inhibitor project, biophysical, thermal shift, single point; 340,000 compounds, 1.5% hits; recombinant FGF22 thermal shift, SYPRO orange fluorescence; percent of sucrose octasulfate shift, DMSO zero; activity (Tm shift, normalised), % at 9.99 µM; Fibroblast growth factor 22 (Homo sapiens), Q9HCT0;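 active means mean Tm shift, scaled 0 neutral to 100 positive control, at about 1.3% or above, every replicate too, limit read from the data; inconclusive means no clear call, values can overlap the other calls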
Target sequence (Q9HCT0 whole entry, looked up): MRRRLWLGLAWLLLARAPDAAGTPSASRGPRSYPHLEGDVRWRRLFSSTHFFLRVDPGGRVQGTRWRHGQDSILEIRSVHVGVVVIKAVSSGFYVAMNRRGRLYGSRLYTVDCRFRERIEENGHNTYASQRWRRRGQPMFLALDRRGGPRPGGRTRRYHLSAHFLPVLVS
ARNT TACC3 PPI = disruptors of ARNT/TACC3 protein interaction, primary screen, biochemical, AlphaScreen, single concentration; AlphaScreen His-ARNT PAS-B/GST-TACC3 binding, luminescence; TACC3 fragment carries E629A point mutation; 390,000 compounds, 0.66% hits; inhibition, % at 9.99 µM; Transforming acidic coiled-coil-containing protein 3 (Homo sapiens), Q9Y6A5;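 active means mean inhibition of replicates at least 50% and at least half of replicates each reaching 50%; inconclusive means half or more replicates reach 50% but mean below 50%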;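 further: 0% = complete ARNT plus TACC3 wells and 100% = ARNT alone without TACC3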
SIRT5 inh = SIRT5 desuccinylase inhibitors, primary screen, biochemical, fluorescence imaging, single point, set 5 | Purified SirT5, succinyl-peptide AMC, trypsin-coupled fluorescence | inhibition, % at 15 µM | 330,000 compounds, 1.1% hits | AID 652115, 2013; in the data active means inhibition above about 15%; inconclusive means no clear call, values can overlap the other calls
Target sequence (Q9NXA8 whole entry, looked up): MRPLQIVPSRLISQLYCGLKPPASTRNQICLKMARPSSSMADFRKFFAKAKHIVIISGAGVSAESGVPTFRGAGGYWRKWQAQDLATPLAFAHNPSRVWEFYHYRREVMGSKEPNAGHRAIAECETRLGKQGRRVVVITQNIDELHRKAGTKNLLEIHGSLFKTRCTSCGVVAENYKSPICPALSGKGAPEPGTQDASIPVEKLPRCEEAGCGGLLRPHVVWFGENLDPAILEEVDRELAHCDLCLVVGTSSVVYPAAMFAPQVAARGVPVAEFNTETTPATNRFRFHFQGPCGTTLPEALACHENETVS
DENV2 CPE rescue = inhibitors of DENV2 cytopathic effect, primary screen, cell-based, plate reader, single concentration. DENV2-infected cells, cytopathic effect rescue. CPE inhibition, % at 9.99 µM. 350,000 compounds, 1.7% hits. AID 651640, 2012; in the data active means CPE inhibition above about 20%, passing the limit was not always enough; inconclusive means no clear call, values can overlap the other calls; tested in BHK-21 cells;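 further: 0% = median of neutral control wells and 100% = median of positive control wells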
FN deposition inh = inhibitors of fibronectin matrix deposition, primary screen, AH1F cells, Alexa488-fibronectin fluorescence, plate reader | AH1F fibroblasts, overnight | inhibition, % at 12.6 µM | 350,000 compounds, 0.086% hits;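 active means mean inhibition across replicates of 30% or more, regardless of how many single replicates reach that level; inconclusive means mean under 30% yet at least half of replicates reach 30%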;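 further: positive control wells lacked labelled fibronectin entirely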
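Test system: AH1F fibroblast monolayer depositing Alexa488-labelled fibronectin into matrix. Input: 10000 cells per well. Technique: fluorescence, ex 485 nm, em 525 nm. Buffer or medium: DMEM plus 2% serum, read in PBS. Timing: 1 h cell adhesion before compound, then overnight fibronectin incubation. Compound: single dose, pinned. Read-out basis: inhibition from reduced deposited-fibronectin fluorescence.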
Xi reactivation = activators of inactive X chromosome reactivation, primary screen, imaging, XiGFP fibroblasts, GFP high-content imaging, set 2; XiGFP mouse fibroblasts, % GFP-positive cells imaging, 3 d; cells co-treated with 5-aza-dC sensitizer; scaled so ellipticine positive control = 100%; activation, % at 7.58 µM; 360,000 compounds, 0.055% hits; AID 743238, 2013;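 active means mean normalized replicate activation at least 10% and every replicate at or above 10%; inconclusive means only one of the two criteria met; inactive means mean below 10% and not all replicates reach 10%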;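 further: 0% = median of on-plate neutral control wells and 100% = ellipticine 6 µM median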
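assay system = SV40-immortalized XiGFP fibroblast cells, line 68-5-11 | buffer or medium = DMEM plus 5-aza-dC sensitizer | doses = single-point pinned compound dosing | times = 3-day compound exposure, then 15 min fixation at room temperature | benchmarks = positive control ellipticine, 6 µM final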
* hit, by the source's call; u = inconclusive; x = no result shown; ! = not active in a repeat. Shown are actives, neighbours in structure and some others; about 3.8% of the full set was active somewhere.

SMILES	FGF22 binding	ARNT TACC3 PPI	SIRT5 inh	DENV2 CPE rescue	FN deposition inh	Xi reactivation
C[C@H]1CN([C@@H](C)CO)C(=O)c2cc(-c3ccncc3)cnc2O[C@H]1CN(C)C(=O)Cc1cccnc1	0	-3	x	-4	-12	0
O=C(c1ccc2c(c1)OCO2)N1CC(=O)N2[C@@H](CO)[C@@H](c3ccc(C#Cc4ccccc4)cc3)[C@@H]2C1	x	x	3	2	x	0
Nc1nc(CSc2ccccc2)nc(N2CCCCC2)n1	0	x	2	0	4	0
COc1ccccc1CN1C[C@H](C)[C@H](OC)CN(C)C(=O)c2ccc(NC(C)=O)cc2OC[C@H]1C	0	-11	1	43*	1	0
CC(=O)OC1CCC2(C)C(CCC3C2CC(=O)C2(C)C3CC(C3CCCC3=O)C2C(C)=O)C1 (centres undefined)	0	-1	15*	-4	-10	0
C[C@H](CO)N1C[C@H](C)[C@H](CN(C)CC2CCCCC2)Oc2ccc(NS(=O)(=O)c3ccc(Cl)cc3)cc2CC1=O	x	11	29*	0	x	0
COc1ccc(NC(=O)N(C)C[C@H]2Oc3ccc(NC(=O)Nc4ccc(C(F)(F)F)cc4)cc3CC(=O)N([C@H](C)CO)C[C@H]2C)cc1	0	-7	x	-14	x	-1
C[C@@H]1CN([C@@H](C)CO)C(=O)Cc2cc(NC(=O)Nc3ccc(C(F)(F)F)cc3)ccc2O[C@H]1CN(C)S(=O)(=O)c1cccs1	0	2	9	35*	x	0
CCOC(=O)c1cnc(-n2nc(C)cc2C)nc1Oc1ccccc1F	0	x	0	14	12	0
CCCNC(=O)C[C@@H]1CC[C@@H]2[C@H](COC[C@@H](O)CN2C(=O)C2CCOCC2)O1	x	-3	16*	6	3	0
O=C(C[C@H]1CC[C@H]2[C@@H](COC[C@H](O)CN2C(=O)Nc2ccccc2)O1)NCCc1ccncc1	0	6	0	53*	0	0
CC(=O)c1ccc(N2CCN(C(=O)Cc3n[nH]c(=O)c4ccccc34)CC2)cc1	43	7	16*	1	5	0
COc1cccc(CN(C)C(=O)CN2C(=O)NC3(CCCc4ccccc43)C2=O)c1 (centres undefined)	0	1	-2	73*	5	0
COc1ccc(NC(=O)N(C)C[C@@H]2OCc3ccccc3-c3c(n(C)c4ccccc34)C(=O)N([C@@H](C)CO)C[C@@H]2C)c(OC)c1	0	14	1	-2	5	0
CCCCCCN1C[C@@H](O)[C@H](n2cc(COC(=O)c3ccccc3)nn2)C[C@@H]1c1ccc(C)cc1	0	x	24*	0	-15	0
CNC(=O)C1(C)C=CC2(CCCCC2)N1C(=O)OC (centres undefined)	0	0	x	22*	2	0
CCCN(C)C[C@@H]1Oc2cc(C#Cc3ccccc3)ccc2S(=O)(=O)N([C@@H](C)CO)C[C@@H]1C	0	1	-1	20	0	0
CCn1c(O)c(N=NC(=O)c2cccnc2)c2cc(Br)ccc21	0	0	-1	-12	4	1
COCC(=O)N1[C@@H](CO)[C@H](c2ccccc2)C12CN(C(=O)NC1CCCC1)C2	x	x	-1	-4	-1	0
C[C@H]1CN([C@@H](C)CO)C(=O)Cc2cc(NS(=O)(=O)c3ccc(Cl)cc3)ccc2O[C@H]1CN(C)CC1CCCCC1	0	x	x	-2	x	x
O=C(COc1nsnc1N1CCOCC1)N/N=C/c1ccccc1O	0	59*	x	3	0	0
COc1cc(OC)cc(-c2c(-c3cccs3)c3cc(-c4ccc(N(C)C)nc4)ccc3n2C)c1	0	5	x	34*	-4	0
CCOC(=O)C1CCN(C(=O)c2ccc3c(=O)n4nc(Nc5ccccc5OC)sc4nc3c2)CC1	2.4*	x	-2	u	-8	0
O=C(Nc1ccccc1)c1ccccc1CSc1ccccc1	0	6	x	44*	-1	-1
C[C@H]1CN([C@@H](C)CO)S(=O)(=O)c2ccc(C#Cc3ccncc3)cc2O[C@H]1CN(C)S(=O)(=O)c1ccccc1	0	-8	2	-14	x	-2
SMILES	FGF22 binding	ARNT TACC3 PPI	SIRT5 inh	DENV2 CPE rescue	FN deposition inh	Xi reactivation
C/C=C/c1ccc2c(c1)O[C@@H](CN(C)CC1CCCC1)[C@H](C)CN([C@@H](C)CO)S2(=O)=O	0	19	18*	5	6	0
COC(=O)C[C@H]1C[C@H]2c3cc(NC(=O)CN(C)C)ccc3O[C@H]2[C@@H](CO)O1	0	-2	6	5	x	0
O=C([C@H]1[C@H](CO)[C@H]2Cn3c(cccc3=O)[C@H]2N1Cc1ccncc1)N1CCCCC1	0	-28	0	5	x	0
Cn1cnc(S(=O)(=O)N2C[C@H](O)COC[C@@H]3O[C@@H](CC(=O)NC4CCCC4)CC[C@H]32)c1	0	9	-4	59*	-11	0
COc1ccc(/C=N/NC(=O)c2sc(C)nc2C)cc1	43*	4	5	9	-2	0
COC(=O)[C@]1(Cc2ccccc2)N[C@H](CN(C)C(=O)c2ccc(C)cc2)[C@@H]2C(=O)N(C)C(=O)[C@@H]21	43*	2	x	-2	4	0
C[C@@H]1CN([C@H](C)CO)S(=O)(=O)c2ccc(C#Cc3ccccc3F)cc2O[C@@H]1CN(C)C(=O)Cc1ccccc1	0	7	20*!	2	20	0
C[C@H](CO)N1C[C@H](C)[C@@H](CN(C)C(=O)Nc2ccccc2)OCCCC[C@H](C)Oc2ccc(NC(=O)C3CCCCC3)cc2C1=O	0	-8	3	-11	-2	0
COc1ccccc1S(=O)(=O)N[C@@H]1CC[C@H](CCNC(=O)C2CCOCC2)O[C@H]1CO	0	-2	0	u	x	0
COc1ccc(CNC(=O)C(C)N2C(=O)NC3(CCCCCCC3)C2=O)cc1 (centres undefined)	0	-1	-1	87*	2	0
